In the library only some 9.8% were active in any assay of this set; here they are far more common.
WT yeast gro inh – growth inhibition of WT yeast, mitochondrial fusion screen | mitochondrial fusion phenotypic screen, WT strain | 190,000 tested, 2.1% active | inhibition, % at 10 µM; in the data active = inhibition above about 58%; tested in S. cerevisiae
PMI act satM6P – activators of human phosphomannose isomerase at near-saturating mannose 6-phosphate | P34949 | AID 1216 | 190,000 tested, 0.34% active | coupled PMI enzyme assay, resazurin fluorescence, 20 min; hits give high values; 1 = untreated enzyme, 0 = substrate-free blank | activation factor at 20 µM;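 active = activation factor of 2 or more at 20 µM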
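assay system = human phosphomannose isomerase with PGI, G6PDH, diaphorase coupling enzymes | quantity = 15 ng/mL PMI | incubation = enzyme reaction with compound 20 min at room temperature | medium = HEPES pH 7.4 buffer with MgCl2 and Tween-20 | compound dosing = one concentration, 20 µM, in 1% DMSO | measured by = Diaphorase-driven resazurin-to-resorufin fluorescence, excitation 544, emission 590 nm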
Calpain2 inh – blocks pig calpain II enzyme activity; inhibition, % at 16 µM; 220,000 tested, 0.37% active; purified calpain II, fluorogenic peptide substrate, 30 min;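 active = inhibition above about 50%, limit read from the data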
Rad51 HR inh – blocks human Rad51 in homologous recombination; hRad51 DNA strand exchange, fluorescence dequenching; 200,000 tested, 0.085% active; AID 1385; inhibition, % at 10 µM;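 active = inhibition above 40% at the single screening dose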;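 note: 0% = DMSO control wells and 100% = blanks with heterologous ssDNA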
Target sequence (Q06609 whole entry, looked up): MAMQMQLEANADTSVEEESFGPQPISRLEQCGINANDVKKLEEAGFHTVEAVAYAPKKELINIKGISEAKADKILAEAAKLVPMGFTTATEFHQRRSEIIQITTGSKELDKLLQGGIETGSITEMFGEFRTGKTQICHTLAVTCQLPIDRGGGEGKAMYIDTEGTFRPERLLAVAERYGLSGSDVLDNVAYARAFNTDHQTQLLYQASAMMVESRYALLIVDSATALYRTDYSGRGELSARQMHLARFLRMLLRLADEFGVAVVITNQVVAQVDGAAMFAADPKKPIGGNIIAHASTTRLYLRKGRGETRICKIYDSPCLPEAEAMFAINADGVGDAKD
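Assay system: Human Rad51 nucleoprotein filaments preassembled on unlabelled ssDNA | Reagent: Donor/quencher-labelled 47-bp dsDNA substrate | Doses: One concentration, 10 µM final | Times: 37 °C 15-min filament assembly, 30-min compound preincubation, 15-min exchange | Technique: Fluorescein emission 520 nm, excitation 485 nm | Benchmarks: Plate control and blank wells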
L major viab – Leishmania major promastigote growth inhibition | Leishmania major promastigotes, resazurin fluorescence viability | inhibition, % at 10 µM | 200,000 tested, 9% active | AID 1063; in the data active = inhibition above about 50%;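 note: promastigotes grown with compound for 44 hours at 28 °C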
PMI activator – activators of human phosphomannose isomerase | purified human PMI, coupled resazurin fluorescence, 20 min; hits give high values; 1 = vehicle control, 0 substrate-free wells | P34949 | activation factor at 20 µM | 190,000 tested, 0.005% active;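 active = activation factor of 2 or more at 20 µM, relative to plate controls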
* hit, by the source's call; i = inactive; nt = no result shown.

SMILES | WT yeast gro inh | PMI act satM6P | Calpain2 inh | Rad51 HR inh | L major viab | PMI activator
Cc1cc(NC(=O)CSc2nnnn2C)n(-c2ccccc2)n1 | 7.7 | 1 | -34.0 | 17.6 | -1.9 | 1
Cc1ccc(O)c(CP(=O)(c2ccccc2)c2ccccc2)c1 | -10.1 | 1 | 22.0 | -2.2 | 84.5* | 1
Cc1cc(C)nc(-n2ncc3c2CC(c2cccc(Cl)c2)CC3=O)n1 (stereo not drawn) | -4.6 | 1 | -33.4 | -7.0 | 1.4 | 0.9
COc1cc(NC(=O)c2ccco2)c(OC)cc1NC(=O)Nc1ccccc1Cl | -6.7 | 0.8 | -32.5 | 5.6 | 72.1* | 0.8
COCCCNC(=O)C1CCCN(S(=O)(=O)c2ccc(C)cc2)C1 (stereo not drawn) | -1.2 | 0.9 | -0.2 | -7.3 | -5.0 | 1
CCOC(=O)c1c(NC(=O)c2ccco2)sc2c1CCCCC2 | 8.6 | 0.9 | -278.7 | -7.3 | 7.3 | 0.9
C=CCn1c(=N)c(C(=O)OCC)cc2c(=O)n3cc(C)ccc3nc21 | 13.1 | 1 | nt | nt | nt | 1
S=C(Nc1ccc(Cl)cc1)NC1CC2CCCC(C1)N2C1CCCC1 (stereo not drawn) | 20.9 | 1.1 | -1.0 | 7.9 | 77.1* | 1.1
CCCc1nc2ccccc2n2cc3c(=O)n(C)c(=O)n(C)c3c12 | nt | nt | nt | nt | -3.1 | nt
CCOC(=O)c1ccc(N=C2C(=S)N(c3ccc(C(=O)OCC)cc3)C(=N)N2/N=C/c2ccccc2)cc1 | 21.0 | 1 | -110.0 | 2.9 | 100.2* | 0.9
Cc1cccc(NC(=S)NC2CC3CCC(C2)N3Cc2ccco2)c1 (stereo not drawn) | 5.3 | 1 | -3.9 | 9.8 | 79.5* | 1
O=[N+]([O-])c1c(NCc2ccccc2)cc(N2CCc3ccccc3C2)c2nonc12 | 12.4 | 0.6 | -30.4 | -13.6 | 33.2 | 0.9
Cc1nc(N2CCOCC2)nc(Oc2ccccc2)c1[N+](=O)[O-] | nt | nt | 24.8 | 17.2 | nt | nt
CCN1CCc2nc(NC(=O)C(c3ccccc3)c3ccccc3)sc2C1 | 10.7 | 1 | -128.1 | -2.3 | 12.9 | 1
CC(C)c1nc(NCc2ccccc2)c(C#N)c2c1CCCC2 | -12.9 | 1 | -75.1 | 2.3 | 1.6 | 0.9
COc1ccc(C2=Nc3cccc4cccc(c34)N2)cc1 | 65.7* | 0.5 | -13.8 | nt | 9.6 | 0.7
O=c1cc2c(nn1Cc1ccc(Cl)cc1)-c1ccccc1CC2 | 59.5* | 1 | 12.3 | -2.9 | -0.8 | 0.9
CCSc1ncc(/C=N/Nc2ccc(F)cc2)n1C | 53.0 | 2* | -0.8 | nt | 68.7* | 1.2
CS(=O)(=O)N1CCc2cc(NC(=O)c3ccc(Cl)cc3Cl)ccc21 | 17.1 | 1 | 50.4* | -8.9 | -0.6 | 1
COc1ccccc1C(=O)NCC(=O)N/N=C/c1cc(Br)ccc1OCc1ccccc1 | 9.5 | 1 | -32.3 | nt | 18.4 | 0.9
Cc1ccc(C(=O)COC(=O)c2cn(-c3ccccc3)nc2-c2ccccc2)cc1[N+](=O)[O-] | -1.6 | 1 | -2.2 | nt | 24.4 | 0.9
COc1cccc(/C=C/C(=O)OCC(=O)Nc2ccc(S(=O)(=O)N3CCCC3)cc2)c1 | 2.8 | 0.8 | -5.2 | 0.1 | 68.2* | 0.8
CSc1ccc(/C=N/NC(=O)c2ccc(O)cc2)cc1 | 12.8 | 1 | -20.5 | 11.1 | 96.0* | 1
CC(Sc1nc(N(C)C)nc(N2CCOCC2)n1)C(=O)Nc1ccccc1 (stereo not drawn) | 7.9 | 1 | 2.7 | 2.9 | 62.7* | 1
COc1cccc(/C=N/n2c(N)nc3ccccc32)c1OC | 20.1 | 1 | -9.3 | -1.4 | 59.1* | 1
CC1CN(C(=O)N[C@@H](Cc2ccccc2)C(=O)O)CC(C)O1 (stereo partly drawn) | -4.5 | 1 | 11.0 | 5.5 | 79.7* | 1.1
COc1ccc(Cl)cc1N(CC(=O)Nc1cccc(SC)c1)S(C)(=O)=O | -25.2 | 0.8 | -31.1 | -4.9 | 61.5* | 0.8
COc1ccc(C(=O)COC(=O)C2CCCN2C(=O)C23CC4CC(CC(C4)C2)C3)cc1 (stereo not drawn) | -5.5 | 1 | 16.5 | 9.8 | 55.2* | 0.8
